# Experimental data as given in PMC6369589 (Cell, 2019).
# pIC50: −log10 of the molar value.
# What was measured:
# Ae. aegypti NPYLR7 = Ae. aegypti NPYLR7 (Aedes aegypti, UniProt U5N1H5); experiment: GCaMP6s calcium cell-based assay, HEK293T cells expressing NPYLR7 and Gqα15
# Method in brief: (§1)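 HEK293T cells transiently co-transfected (Lipofectamine 2000) with 1 μg each of GCaMP6s, mouse Gqα15 and receptor plasmids. Cells were plated overnight in DMEM/FBS at 37°C, 5% CO2, then imaged in HBSS + 20 mM HEPES. Test agonist plus inhibitor added after 30 s baseline; GFP fluorescence read every 1 s for 5 min, normalized to baseline. Log(inhibitor)-response nonlinear fit; mean ± SD, 3 trials × 4 replicates.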
# [1] = tested on: Ae. aegypti female mosquitoes; experiment: Miniport olfactometer host-seeking after Glytube drug-feeding; type: in vivo, Aedes aegypti; conditions: fed in protein-rich artificial blood-meal, assayed 2 days after feeding
# Ae. aegypti NPYLR5 = experiment: GCaMP6s calcium cell-based assay, HEK293T cells expressing NPYLR5 and Gqα15; parameters: species or system Aedes aegypti; conditions: dose-inhibition of TM30335 activation
# Method in brief: as §1
compound,measurement,setting,value
N=C(N)NCCC[C@H](NC(=O)CC1(CC(=O)N2CCN(C3c4ccccc4NC(=O)c4ccccc43)CC2)CCCC1)C(=O)NCCn1c(=O)n(-c2ccccc2)n(-c2ccccc2)c1=O (stereo partly drawn) [BIIE0246],pIC50,Ae. aegypti NPYLR7,5.29
same,release from host-seeking suppression in miniport olfactometer,[1],dose-dependent release from suppression
same,effect on NPYLR5 responses to TM30335,Ae. aegypti NPYLR5,no effect
